Results: ChEMBL document CHEMBL4725355, “Design, Synthesis, and Preclinical Evaluation of 3-Methyl-6-(5-thiophenyl)-1,3-dihydro-imidazo[4,5-b]pyridin-2-ones as Selective GluN2B Negative Allosteric Modulators for the Treatment of Mood Disorders” (J Med Chem, 2020)
≈ marks a conversion by molar mass, not a printed value.

What was measured:
[1] = Solubility of compound in phosphate buffer at pH 2 measured after 3 days; assay type: physicochemical; details: time 3 day
Outline: (§1)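 Solubility in aqueous buffer at pH 2 and pH 7, and in simulated gastric and intestinal fluids.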

[2] = Ratio of Cmax in Sprague-Dawley rat at 500 mg/kg, po administered via gavage after 24 hrs using nanosuspension formulation by LC-MS/MS analysis to EC70 for ex vivo receptor occupancy at GluN2B in po dosed Sprague-Dawley rat assessed as 3-[3H] 1-(azetidin-1-yl)-2-[6-(4-fluoro-3-methyl-phenyl)pyrrolo[3,2-b]pyridin-1-yl]-ethanone labelling; assay type: ADME, organism-based
[3] = AUC (0 to 24 hrs) in Sprague-Dawley rat at 100 mg/kg, po administered via gavage after 24 hrs using nanosuspension formulation by LC-MS/MS analysis; assay type: ADME, organism-based; design: route oral, dose 100 mg/kg, time <=24; details: in vivo
Outline: (§2)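 Single oral gavage dose to male Sprague Dawley rats, 3 per dose level. Vehicles were a standard suspension in 5% HPMC (125, 250, 500 or 1000 mg/kg) or a nanosuspension (API:polymer 4:1), with stock diluted in vehicle on the day of dosing (100, 250 or 500 mg/kg). Blood was sampled at time points from 0.5 to 24 h.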

[4] = Solubility of compound in 20% hydroxypropyl-beta-cyclodextrin; assay type: physicochemical
Outline: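 Solubility of the compound assessed in dosing excipients, including 30% SBE-β-CD, 50% PEG-400 and 20% HP-β-CD. The aim was a solution usable for rat dosing; the 20% HP-β-CD formulation was checked for a 0.1 mg/mL solution to support a 0.5 mg/kg dose.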

[5] = AUC (infinity) in dog at 0.1 mg/kg, iv by LC-MS/MS analysis; assay type: ADME, organism-based, Canis lupus familiaris; design: time infinity, route intravenous, dose 0.1 mg/kg; details: in vivo
[6] = AUC (infinity) in dog at 0.5 mg/kg, po by LC-MS/MS analysis; assay type: ADME, organism-based, Canis lupus familiaris; design: time infinity, route oral, dose 0.5 mg/kg; details: in vivo
[7] = Cmax in dog at 0.5 mg/kg, po by LC-MS/MS analysis; assay type: ADME, organism-based, Canis lupus familiaris; design: route oral, dose 0.5 mg/kg; details: in vivo
[8] = AUC (0 to 24 hrs) in Sprague-Dawley rat at 250 mg/kg, po administered via gavage after 24 hrs using HPMC formulation by LC-MS/MS analysis; assay type: ADME, organism-based; design: route oral, dose 250 mg/kg, time <=24; details: in vivo; outline: as §2
[9] = biological target: T1, Cytochrome P450 1A2 (Homo sapiens, UniProt P05177); assay: Inhibition of CYP1A2 in human liver microsomes using phenacetin as substrate measured after 15 mins by LC-MS/MS analysis; assay type: ADME
T1 sequence (P05177 whole entry): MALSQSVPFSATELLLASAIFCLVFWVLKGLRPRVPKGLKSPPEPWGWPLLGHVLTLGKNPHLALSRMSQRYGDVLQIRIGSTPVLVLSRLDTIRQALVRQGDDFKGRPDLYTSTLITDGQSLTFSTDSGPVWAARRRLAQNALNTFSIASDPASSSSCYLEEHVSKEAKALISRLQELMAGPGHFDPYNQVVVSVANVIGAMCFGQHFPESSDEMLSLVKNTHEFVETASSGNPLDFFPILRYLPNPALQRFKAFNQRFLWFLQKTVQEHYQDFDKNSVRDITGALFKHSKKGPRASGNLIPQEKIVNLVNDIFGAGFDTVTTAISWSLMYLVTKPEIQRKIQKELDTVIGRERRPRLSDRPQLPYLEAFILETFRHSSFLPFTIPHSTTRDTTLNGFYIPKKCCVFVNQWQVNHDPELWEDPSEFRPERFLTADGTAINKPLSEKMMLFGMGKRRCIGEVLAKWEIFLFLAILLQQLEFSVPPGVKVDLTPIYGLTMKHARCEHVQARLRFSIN
Outline: (§3)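 Human liver microsomes incubated with isoform-specific probe substrates and the test compound at concentrations up to 20 µM. IC50 derived from inhibition of metabolite formation; mean of two independent experiments, with known specific inhibitors as positive controls.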

[10] = Oral bioavailability in Sprague-Dawley rat at 2.5 mg/kg by LC-MS/MS analysis; assay type: ADME, organism-based; details: in vivo
[11] = Clearance in Sprague-Dawley rat at 0.5 mg/kg, iv using 1:1 PEG-400/water formulation by LC-MS/MS analysis; assay type: ADME, organism-based; details: in vivo
Outline: (§4)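 Rat IV/PO PK at 0.5 mg/kg IV and 2.5 mg/kg PO, dosed in 1:1 PEG400/water, n=3.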

[12] = biological target: Cytochrome P450 2C19 (Homo sapiens, UniProt P33261); assay: Inhibition of CYP2C19 in human liver microsomes using S-mephenytoin as substrate measured after 15 mins by LC-MS/MS analysis; assay type: ADME; outline: as §3
[13] = Half life in monkey at 0.1 mg/kg, iv by LC-MS/MS analysis; assay type: ADME, organism-based, Macaca mulatta; details: rhesus monkey, in vivo
[14] = Solubility of compound in FASSIF at pH 6.8 measured after 3 days; assay type: physicochemical; details: time 3 day; outline: as §1
[15] = Intrinsic clearance in human liver microsomes at 1 uM after 5 to 60 mins in presence of NADPH by LC-MS/MS analysis; assay type: ADME, Microsome; details: time 5-60 min, read-out: CLH
[16] = Clearance in mouse at 0.5 mg/kg, iv by LC-MS/MS analysis; assay type: ADME, organism-based; details: in vivo
[17] = Tmax in Sprague-Dawley rat at 0.5 mg/kg, iv or 2.5 mg/kg, po using 1:1 PEG-400/water formulation by LC-MS/MS analysis; assay type: ADME, organism-based; details: in vivo
Outline: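 Rat PK at 0.5 mg/kg i.v. and 2.5 mg/kg p.o., vehicle 1:1 PEG400/water. n=3, values given as mean ± SD.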

[18] = Toxicity in Sprague-Dawley rat assessed as change in behavior at 500 mg/kg/day, po administered as nanosuspension measured after 2 days; assay type: organism-based; details: in vivo, 48 h, time 2 day
Outline: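 Repeated daily oral dosing of a nanosuspension to rats for 14 days, with 500 mg/kg/day as the high dose. Clinical observations were recorded, and animals were moved to individual caging on Day 6.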

[19] = Metabolic stability in rat liver microsomes assessed as extraction ratio at 1 uM after 5 to 60 mins in presence of NADPH by LC-MS/MS analysis; assay type: ADME, Microsome; details: time 5-60 min, read-out: ERH
Outline: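 Human and rat liver microsomes, run in duplicate; stability reported as microsomal extraction ratio.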

[20] = AUC (infinity) in mouse at 2.5 mg/kg, po by LC-MS/MS analysis; assay type: ADME, organism-based; design: route oral, time infinity, dose 2.5 mg/kg; details: in vivo
[21] = AUC (infinity) in Sprague-Dawley rat at 0.5 mg/kg, iv or 2.5 mg/kg, po using 1:1 PEG-400/water formulation by LC-MS/MS analysis; assay type: ADME, organism-based; design: dose 2.5 mg/kg; details: in vivo; outline: as §4
[22] = biological target: Cytochrome P450 3A4 (Homo sapiens, UniProt P08684); assay: Time-dependent inhibition of CYP3A4 in human liver microsomes at 10 uM using testosterone as substrate by LC-MS/MS analysis; assay type: ADME
Outline: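 CYP3A4 time-dependent inhibition in human liver microsomes. The compound (0.4 to 10 μM) was tested with and without 30 min preincubation. IC50 was taken from percent activity remaining versus vehicle, averaged over two independent experiments. A >2-fold IC50 shift after preincubation was the threshold for time-dependent inhibition.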

[23] = Drug level in Sprague-Dawley rat brain cerebellum at 0.03 mg/kg, iv after 60 min by LC-MS/MS analysis; assay type: ADME, organism-based; details: read-out: Drug uptake
Outline: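 Single i.v. dose of 0.03 mg/kg in 50% (w/v) PEG/water, pH 7.4; rats n=3 per group, killed at 5, 10, 30, 60 and 120 min. Cerebellum, cortex, striatum and hippocampus dissected, weighed and homogenized; drug quantified by LC-MS/MS and normalized to tissue weight. P<0.05 taken as significant versus cerebellum.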

Cytochrome P450 3A4, sequence (P08684 whole entry): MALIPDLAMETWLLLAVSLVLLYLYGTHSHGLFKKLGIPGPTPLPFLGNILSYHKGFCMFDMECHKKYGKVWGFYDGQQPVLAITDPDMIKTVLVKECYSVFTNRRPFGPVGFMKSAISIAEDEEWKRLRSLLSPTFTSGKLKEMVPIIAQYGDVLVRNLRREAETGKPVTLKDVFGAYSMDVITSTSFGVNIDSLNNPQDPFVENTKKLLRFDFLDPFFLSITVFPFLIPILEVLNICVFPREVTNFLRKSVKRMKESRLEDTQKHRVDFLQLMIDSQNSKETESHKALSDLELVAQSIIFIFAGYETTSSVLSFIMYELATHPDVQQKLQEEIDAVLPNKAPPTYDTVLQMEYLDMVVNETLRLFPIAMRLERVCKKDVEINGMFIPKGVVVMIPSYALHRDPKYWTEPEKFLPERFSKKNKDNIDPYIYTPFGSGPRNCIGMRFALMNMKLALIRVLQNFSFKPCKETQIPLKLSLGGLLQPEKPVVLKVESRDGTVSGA
Cytochrome P450 2C19, sequence (P33261 whole entry): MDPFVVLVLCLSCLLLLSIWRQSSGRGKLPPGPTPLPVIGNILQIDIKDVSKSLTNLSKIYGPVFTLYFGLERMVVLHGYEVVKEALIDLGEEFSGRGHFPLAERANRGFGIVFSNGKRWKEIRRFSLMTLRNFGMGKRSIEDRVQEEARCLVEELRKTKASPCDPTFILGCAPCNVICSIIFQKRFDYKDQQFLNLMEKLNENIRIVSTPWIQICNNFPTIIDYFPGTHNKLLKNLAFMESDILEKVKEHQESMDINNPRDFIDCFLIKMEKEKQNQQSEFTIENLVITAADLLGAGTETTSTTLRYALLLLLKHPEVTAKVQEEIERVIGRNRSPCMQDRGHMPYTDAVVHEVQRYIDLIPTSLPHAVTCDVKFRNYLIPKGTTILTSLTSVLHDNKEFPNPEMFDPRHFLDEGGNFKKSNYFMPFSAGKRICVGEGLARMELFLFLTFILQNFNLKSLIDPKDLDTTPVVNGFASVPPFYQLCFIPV

## Cn1c(=O)n(CC(=O)N2CCC2)c2cc(-c3ccc(C(F)(F)F)s3)cnc21
[1]
  solubility at 72 h: < 4 µM
[2]
  Ratio: 26
[3]
  AUC(0-t): 51900 ng·h/mL
[4]
  solubility: < 1000 µg/mL
[5]
  AUC(0-inf): 126 ng·h/mL
[6]
  AUC(0-inf): 268 ng·h/mL
[7]
  Cmax: 351 ng/mL
[8]
  AUC(0-t): 19700 ng·h/mL
[9]
  IC50: > 50 µM
[10]
  bioavailability: 132%
[11]
  clearance: 30 mL/min/kg
[12]
  IC50: > 50 µM
[13]
  half-life: 1.1 h
[14]
  solubility at 72 h: 8.4 µM (≈ 3.33 µg/mL)
[15]
  microsomal CLint at 1 µM: 5.4 µL/min/mg
[16]
  clearance: 54 mL/min/kg
[17]
  Tmax: 1.3 h
[18]
  Activity: Toxic
[19]
  hepatic extraction ratio at 1 µM: < 0.17
[20]
  AUC(0-inf): 539 ng·h/mL
[21]
  AUC(0-inf): 1830 ng·h/mL
[22]
  TDI: Not Active
[23]
  concentration at 1 h: 11.9 ng/mL
